Reference: PMC5989537 (Journal of natural products, 2018)
Read-outs that look alike come from different tables or passages of the source.

How the values were obtained:
[1] = test system: P. falciparum; settings: cited from earlier work
[2] = test system: L. infantum promastigotes; assay: Anti-leishmanial MTT viability assay, L. infantum promastigotes; format: cell-based, Leishmania (L.) infantum
[3] = test system: L. amazonensis promastigotes; assay: Anti-leishmanial MTT viability assay, L. amazonensis promastigotes; format: cell-based, Leishmania (L.) amazonensis
[4] = test system: T. cruzi epimastigotes; assay: Anti-T. cruzi MTT viability assay, epimastigotes; format: cell-based, Trypanosoma cruzi
[5] = test system: P. falciparum (3D7); assay: Anti-plasmodial SYBR green assay, P. falciparum 3D7 blood parasites; format: cell-based, Plasmodium falciparum
[6] = test system: HepG2; assay: Cytotoxicity on HepG2 cells; format: cell-based; settings: HepG2, 24 h, MTT
[7] = test system: HepG2 cells; assay: HepG2 cell morphology by microscopy after treatment; format: cell-based, human; settings: 24 h, concentration 10-fold higher than IC50 (10 μM)
[8] = test system: P. falciparum; assay: Stage-specific inhibitory activity on highly-synchronized parasites; format: cell-based, Plasmodium falciparum; settings: 10-fold IC50, synchronized parasites
[9] = test system: P. falciparum; assay: In vitro association with artesunate; format: cell-based, Plasmodium falciparum; settings: isobologram analysis
[10] = test system: intracellular L. (L.) amazonensis amastigotes; assay: Intracellular L.; format: cell-based, Leishmania (L.) amazonensis; settings: for intracellular parasitism (in words): 6.125, 25, 50 or 100 μM, 24 h; for reduction of the amastigote number over the control group: at higher concentrations, 24 h incubation, infected BALB/c macrophages
In short: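 BALB/c bone-marrow-derived macrophages infected with stationary-phase L. (L.) amazonensis promastigotes (MHOM/BR/1973/M2269) at MOI 10 for 1 h, washed three times with PBS, then held 24 h at 33 °C, 5% CO2. Test compound added at 6.125, 25, 50 or 100 μM for 24 h at 33 °C. Cells washed, MeOH-fixed and stained; amastigotes counted in 300 cells on triplicate coverslips. Percent reduction taken versus untreated infected cells; two independent experiments.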

[11] = test system: T. brucei rhodesiense; settings: cited from earlier work
[12] = test system: Leishmania donovani; settings: cited from earlier work
[13] = test system: T. cruzi; settings: cited from earlier work
[14] = Plasmodium falciparum, 3D7, read-out: P. falciparum (3D7) EC50+/−S.D., 3D7 sensitive strain, SYBR green

SMILES | EC50 [5, 14] [µM] | anti-plasmodial activity against P. falciparum (in words) [5] | further results
COC(=O)c1cc(Br)c(Br)[nH]1 |  |  | anti-parasitic activity against P. falciparum [1]: 7.9 µg/mL
O=C(O)c1cc(Br)c(Br)[nH]1 [4,5-dibromo-1H-pyrrole-2-carboxylic acid] |  |  | anti-parasitic activity against P. falciparum [1]: 5.8 µg/mL
O=C(NCCCCNCCCNC(=O)c1cc(Br)c(Br)[nH]1)c1cc(Br)c(Br)[nH]1 [Compound 1, pseudoceratidine] | 1.1 ± 0.1 |  | anti-parasitic activity against L. (L.) infantum (in words) [2]: essentially inactive; anti-parasitic activity against L. (L.) amazonensis (in words) [3]: essentially inactive; anti-parasitic activity against T. cruzi (in words) [4]: essentially inactive; HepG2 MDL50+/−S.D. [6]: 16 ± 1 (14.6 – 17.4) μM; toxicity for HepG2 cells by microscopic morphology [7]: not toxic; stage-specific inhibitory activity (in words) [8]: inhibitory activity in the early ring stages; interaction effect in combination with artesunate [9]: additive
CN(CCCCNC(=O)c1cc(Br)c(Br)[nH]1)CCCNC(=O)c1cc(Br)c(Br)[nH]1 [Compound 16, N-Methyl-pseudoceratidine] | 4 ± 1 | still active | 
[N-]=[N+]=NCC(=O)N(CCCCNC(=O)c1cc(Br)c(Br)[nH]1)CCCNC(=O)c1cc(Br)c(Br)[nH]1 [Compound 17] | > 10 | inactive | anti-parasitic activity against L. (L.) infantum (in words) [2]: inactive; anti-parasitic activity against L. (L.) amazonensis (in words) [3]: inactive; anti-parasitic activity against T. cruzi (in words) [4]: inactive
O=C(NCCCCCNC(=O)c1cc(Br)c(Br)[nH]1)c1cc(Br)c(Br)[nH]1 [Compound 20] | > 10 | inactive | anti-parasitic activity against L. (L.) amazonensis (in words) [3]: active, but considerably less potent; anti-parasitic activity against T. cruzi (in words) [4]: good anti-parasitic activity
O=C(NCCCCCCCCNC(=O)c1cc(Br)c(Br)[nH]1)c1cc(Br)c(Br)[nH]1 [Compound 21] | > 10 | inactive | 
O=C(NCCCNCCCCNCCCNC(=O)c1cc(Br)c(Br)[nH]1)c1cc(Br)c(Br)[nH]1 [Compound 23] | 1.9 ± 1.2 | as active as pseudoceratidine | anti-parasitic activity against L. (L.) amazonensis (in words) [3]: active, but considerably less potent; EC50 ([5]; read-out: P. falciparum (3D7) EC50+/−S.D., 3D7 sensitive strain, SYBR green): 2 ± 1 µM; intracellular parasitism (in words) [10]: reduced in a dose-dependent manner; reduction of the amastigote number over the control group [10]: approximately 80%
O=C(NCCCCCCNCCCCCCNC(=O)c1cc(Br)c(Br)[nH]1)c1cc(Br)c(Br)[nH]1 [Compound 25] | 2 ± 1 | as active as pseudoceratidine | 
O=C(NCCSCCNC(=O)c1cc(Br)c(Br)[nH]1)c1cc(Br)c(Br)[nH]1 [Compound 27] | > 10 | inactive | anti-parasitic activity against L. (L.) amazonensis (in words) [3]: active, but considerably less potent; anti-parasitic activity against T. cruzi (in words) [4]: weak activity
O=C(NCCCCCNC(=O)c1ccc[nH]1)c1ccc[nH]1 [Compound 28] | > 10 |  | 
O=C(NCCCCNCCCNC(=O)c1ccc[nH]1)c1ccc[nH]1 [Compound 29] | > 10 | completely inactive | 
O=C(NCCCCNCCCNC(=O)c1cc(Br)c[nH]1)c1cc(Br)c[nH]1 [Compound 31, 2,21-debromopseudoceratidine] | 7 ± 1 |  | 
O=C(NCCCCNCCCNC(=O)c1cc(Cl)c(Cl)[nH]1)c1cc(Cl)c(Cl)[nH]1 [Compound 33] | > 10 | completely inactive | 
O=C(NCCCCNCCCNC(=O)c1ccc(F)[nH]1)c1ccc(F)[nH]1 [Compound 35] | > 10 | completely inactive | 
O=C(NCCCCNCCCNC(=O)c1cc2ccccc2[nH]1)c1cc2ccccc2[nH]1 [Compound 38] | > 10 |  | 
O=C(NCCCCNCCCNC(=O)c1nc2ccccc2[nH]1)c1nc2ccccc2[nH]1 [Compound 39] | > 10 |  | 
O=C(NCCCCNCCCNC(=O)c1ccc(Br)s1)c1ccc(Br)s1 [Compound 42] | > 10 |  | anti-parasitic activity against L. (L.) amazonensis (in words) [3]: active, but considerably less potent; intracellular parasitism (in words) [10]: reduced in a dose-dependent manner; reduction of the amastigote number over the control group [10]: approximately 80%
Cc1ccc(C(=O)NCCCCNCCCNC(=O)c2ccc(C)s2)s1 [Compound 43] | > 10 |  | 
O=C(NCCCCNCCCNC(=O)c1cccc(Cl)n1)c1cccc(Cl)n1 [Compound 46] | > 10 |  | 
Cc1cccc(C(=O)NCCCCNCCCNC(=O)c2cccc(C)n2)n1 [Compound 47] | > 10 |  | 
O=C(NCCCCNCCCNC(=O)c1cc(Br)c(Br)o1)c1cc(Br)c(Br)o1 [Compound 50] | 3 ± 1 |  | anti-parasitic activity against L. (L.) amazonensis (in words) [3]: active, but considerably less potent; intracellular parasitism (in words) [10]: reduced in a dose-dependent manner; reduction of the amastigote number over the control group [10]: approximately 80%
Cc1ccc(C(=O)NCCCCNCCCNC(=O)c2ccc(C)o2)o1 [Compound 51] |  | completely inactive | 
Nc1ncc(/C=C/CNC(=O)c2cc(Br)c(Br)[nH]2)[nH]1 [Oroidin] |  |  | anti-parasitic activity against P. falciparum [1]: 3.9 µg/mL; activity against T. brucei rhodesiense [11]: 17.3 µg/mL; activity against Leishmania donovani (in words) [12]: inactive; activity against T. cruzi (in words) [13]: inactive
